How the values were obtained:
[1] = Cytotoxicity against human HeLa Ohio cells assessed as maximal non-cytotoxic concentration after 3 days by XTT assay; format: cell-based; conditions: read-out: MNCC
[2] = test system: rhinovirus B14; test: Antiviral activity against HRV 14 infected in human HeLa Ohio cells assessed as reduction in viral plaque formation at maximum non-cytotoxic concentration after 3 days by neutral red uptake assay; format: functional
Method in brief: (§1)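 Plaque reduction on HeLa (Ohio) monolayers, with dosing starting from the maximum non-cytotoxic concentration. Virus was adsorbed 1 h at 33 °C, then cells got plaque overlay with fourfold drug dilutions, 3 days at 33 °C, and neutral red staining. Values are % plaque reduction at that concentration vs mock-treated control.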

[3] = test system: rhinovirus A1B; test: Antiviral activity against HRV 1B infected in human HeLa Ohio cells assessed as reduction in viral plaque formation after 3 days by neutral red uptake assay; format: functional, organism-based, Human rhinovirus 1B; conditions: Rhinovirus A, 72 h
Method in brief: (§2)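 HeLa (Ohio) monolayers were infected with enough virus for about 100 plaques per well, adsorbed 1 h at 33 °C, then overlaid with plaque medium with or without fourfold drug dilutions. After 3 days at 33 °C, cells were stained with neutral red (0.2 mg/mL in PBS pH 7.4) and plaques counted. IC50 was read from a plot of % plaque reduction vs log dose against mock-treated control.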

[4] = Cytotoxicity against human HeLa Ohio cells after 3 days by XTT assay; format: cell-based; conditions: read-out: TC50
[5] = test system: rhinovirus A1B; test: Antiviral activity against HRV 1B infected in human HeLa Ohio cells assessed as reduction in viral plaque formation at maximum non-cytotoxic concentration after 3 days by neutral red uptake assay; format: functional, Human rhinovirus 1B; method in brief: as §1
[6] = test system: rhinovirus B14; test: Antiviral activity against HRV 14 infected in human HeLa Ohio cells assessed as reduction in viral plaque formation after 3 days by neutral red uptake assay; format: functional, organism-based; method in brief: as §2
[7] = Therapeutic index, ratio of TC50 for human HeLa Ohio cells to IC50 for HRV1B infected in human HeLa Ohio cells; format: cell-based; conditions: read-out: TI

Clc1ccc(C2CCc3cc(Cl)ccc3O2)cc1 (stereo unspecified) showed an MNTC at 72 h [1] of 25 µM.

For Clc1ccc2c(c1)CC(Cc1ccccc1)CO2 (stereo unspecified), the MNTC at 72 h [1] was 25 µM.

Clc1ccc2c(c1)C/C(=C/c1ccccc1)CO2 showed an MNTC at 72 h [1] of 25 µM.

C1=C(Cc2ccccc2)COc2ccccc21 gave an MNTC at 72 h [1] of 25 µM.

Compound c1ccc(CC2COc3ccccc3C2)cc1 (stereo unspecified) has an MNTC at 72 h [1] of 25 µM.

For C(=C1/COc2ccccc2C1)/c1ccccc1, the MNTC at 72 h [1] was 25 µM.

For O[C@H]1c2cc(Cl)ccc2OC[C@H]1Cc1ccc(Cl)cc1 (relative stereo), the MNTC at 72 h [1] was 25 µM.

For O[C@H]1c2ccccc2OC[C@H]1Cc1ccc(Cl)cc1 (relative stereo), the MNTC at 72 h [1] was 12.5 µM.

In the case of O[C@H]1c2ccccc2OC[C@H]1Cc1ccccc1 (relative stereo), the “inhibition (INH)” value [2] is reported as 15.9%, the IC50 [3] is reported as 3.49 µM and the CC50 at 72 h [4] is reported as 150 µM. The MNTC at 72 h [1] was 25 µM, the “inhibition (INH)” value [5] was 50% and the IC50 ([6]; Rhinovirus B, HeLa, 72 h) was over 25 µM. The selectivity ratio [7] was 43.

O[C@H]1c2ccccc2OC[C@@H]1Cc1ccccc1 (relative stereo) gave an IC50 [3] of 3.59 µM, a CC50 at 72 h [4] of over 200 µM and an MNTC at 72 h [1] of 25 µM. The “inhibition (INH)” value [5] was 50%, the IC50 ([6]; hela) was “Not Active” and the selectivity ratio [7] was over 55.7.
